The results in this text go back to ChEMBL document CHEMBL1240465, “Prenylflavonoids and prenyl/alkyl-phloroacetophenones: synthesis and antitumour biological evaluation” (Eur J Med Chem, 2010).

Molecules are shown by their SMILES.

Type in all cases: functional, cell-based
For experiment [1], the system named is HeLa. Put plainly: Cytotoxicity against human HeLa cells after 72 hrs by XTT assay. An outline of the steps:
(§1)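 Cells grown in DMEM (A549, HT-29, HeLa) or RPMI1640 (HL-60), both with 10% heat-inactivated fetal bovine serum, were exposed to compound across a concentration range for 72 h at 37 °C in humidified air/CO₂ (19/1), then read by XTT. Measurements were in triplicate. IC50 is the concentration giving 50% proliferation inhibition versus untreated controls, reported as mean ± S.D. of three independent determinations.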
(Tetrazolium assays rely on reduction of a dye to a coloured formazan, in cell work by metabolically active cells.)

Experiment [2] relates to A549. Put plainly: Cytotoxicity against human A549 cells after 72 hrs by XTT assay. The note with it: A549, 72 h. An outline of the steps: as §1
In experiment [3] the test system is HT-29. Put plainly: Cytotoxicity against human HT-29 cells after 72 hrs by XTT assay. The note with it: HT-29, 72 h. An outline of the steps: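 Cells grown in DMEM (A549, HT-29, HeLa) or RPMI1640 (HL-60), both with 10% heat-inactivated fetal bovine serum, were exposed to compound across a concentration range for 72 h at 37 °C in humidified air/CO₂ (19/1), then read by XTT. Measurements were in triplicate.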

For experiment [4], the system named is HL-60. Put plainly: Cytotoxicity against human HL60 cells after 72 hrs by XTT assay. The note with it: HL-60, 72 h. An outline of the steps: as §1

Turning to `CC(=O)c1c(O)cc2c(c1O)CCC(C)(CC/C=C(\C)CCC=C(C)C)O2` (configuration not stated), the half-inhibitory concentration (IC50) (as a rule, the concentration at which inhibition is half-maximal) in experiment [1] was 30 µM; in experiment [2], > 100 µM; in experiment [3], > 100 µM; in experiment [4] it was 31 µM.
With `CCCCCCCC/C=C\CCCCCCCCc1c(O)cc(O)c(C(C)=O)c1O`, the IC50 in experiment [1], in experiment [2], in experiment [3] and in experiment [4] was > 100 µM each time.
For the compound `CC(=O)c1c(OC/C=C(\C)CC/C=C(\C)CCC=C(C)C)cc(O)c(C/C=C(\C)CC/C=C(\C)CCC=C(C)C)c1O`, the IC50 in experiment [1] was > 100 µM; in experiment [2], > 100 µM; in experiment [3] it was > 100 µM; in experiment [4] it was 32 µM.
